Rows were chosen to be rich in hits. Some 5.5% of all compounds tested hit in one or more screens of this group.
STAT1 inh = STAT1 signaling inhibition. NIH 3T3 STAT1-luciferase reporter, IFN-gamma, luminescence. inhibition, % at 5.5 µM. 200,000 compounds, 0.35% hits. AID 920;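 active means inhibition above a set limit, the mean inhibition across all tested compounds plus 3 SD, cut at about 34% in these data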;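 further: 0% = IFN-gamma with DMSO and 100% = IFN-gamma with 300 µM nifuroxazide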
STAT3 inh-1 = STAT3 signaling inhibition; 190,000 compounds, 0.89% hits; U3A cells, IL-6 STAT3-luciferase reporter, luminescence; host cell line lacks STAT1; AID 862; inhibition, % at 5.5 µM;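 active means inhibition above the mean inhibition across all screened compounds plus 3 SD, cut at about 44% in these data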;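 further: 0% = DMSO only wells and 100% = 100 µM nifuroxazide control wells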
STAT3 act = activators of IL-6 induced STAT3 signaling. U3A cells, IL-6 STAT3-luciferase reporter, luminescence; 100% = signal with IL-6 EC80 alone. AID 871. activation (% of control), % at 5.6 µM. 190,000 compounds, 0.91% hits;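 active means activation above the screen-wide mean of compound activation plus 3 SD, cut at about 130% in these data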;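 further: 0% = background luminescence of wells with medium and substrate only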
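System – human U3A cells carrying STAT3-luciferase construct · Probe or stimulus – Interleukin-6, 33 ng/mL · Schedule – compound 1 h, then IL-6 6 h at 37 °C · Signal – luminescence from STAT3-driven luciferase reporter · Evaluation – percent of IL-6-only median luminescence · Benchmarks – IL-6-only high control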
HSV replic up = increases HSV replication in cells. AID 1956. 220,000 compounds, 0.005% hits. maximum fold increase. HSV replication augmentation in cells, fold increase; in the data active means maximum fold increase above about 1.5; tested in PC3 cells
Cl transport mod = modulates chloride dependent transport by human KCC2; Q9H2X9; AID 1456; 190,000 compounds, 2.2% hits; KCC2 cells, thallium flux FluoZin-2 fluorescence; B-score of Tl+ flux slope (higher = more flux/activation; lower = inhibition) at 10 µM;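 active means thallium flux slope and its plate-corrected score both differing from the plate sample mean at a set confidence after two filtering rounds, in either direction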;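 further: slope of fluorescence scaled to starting intensity during 10 to 20 s after thallium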
Target sequence (Q9H2X9 whole entry, looked up): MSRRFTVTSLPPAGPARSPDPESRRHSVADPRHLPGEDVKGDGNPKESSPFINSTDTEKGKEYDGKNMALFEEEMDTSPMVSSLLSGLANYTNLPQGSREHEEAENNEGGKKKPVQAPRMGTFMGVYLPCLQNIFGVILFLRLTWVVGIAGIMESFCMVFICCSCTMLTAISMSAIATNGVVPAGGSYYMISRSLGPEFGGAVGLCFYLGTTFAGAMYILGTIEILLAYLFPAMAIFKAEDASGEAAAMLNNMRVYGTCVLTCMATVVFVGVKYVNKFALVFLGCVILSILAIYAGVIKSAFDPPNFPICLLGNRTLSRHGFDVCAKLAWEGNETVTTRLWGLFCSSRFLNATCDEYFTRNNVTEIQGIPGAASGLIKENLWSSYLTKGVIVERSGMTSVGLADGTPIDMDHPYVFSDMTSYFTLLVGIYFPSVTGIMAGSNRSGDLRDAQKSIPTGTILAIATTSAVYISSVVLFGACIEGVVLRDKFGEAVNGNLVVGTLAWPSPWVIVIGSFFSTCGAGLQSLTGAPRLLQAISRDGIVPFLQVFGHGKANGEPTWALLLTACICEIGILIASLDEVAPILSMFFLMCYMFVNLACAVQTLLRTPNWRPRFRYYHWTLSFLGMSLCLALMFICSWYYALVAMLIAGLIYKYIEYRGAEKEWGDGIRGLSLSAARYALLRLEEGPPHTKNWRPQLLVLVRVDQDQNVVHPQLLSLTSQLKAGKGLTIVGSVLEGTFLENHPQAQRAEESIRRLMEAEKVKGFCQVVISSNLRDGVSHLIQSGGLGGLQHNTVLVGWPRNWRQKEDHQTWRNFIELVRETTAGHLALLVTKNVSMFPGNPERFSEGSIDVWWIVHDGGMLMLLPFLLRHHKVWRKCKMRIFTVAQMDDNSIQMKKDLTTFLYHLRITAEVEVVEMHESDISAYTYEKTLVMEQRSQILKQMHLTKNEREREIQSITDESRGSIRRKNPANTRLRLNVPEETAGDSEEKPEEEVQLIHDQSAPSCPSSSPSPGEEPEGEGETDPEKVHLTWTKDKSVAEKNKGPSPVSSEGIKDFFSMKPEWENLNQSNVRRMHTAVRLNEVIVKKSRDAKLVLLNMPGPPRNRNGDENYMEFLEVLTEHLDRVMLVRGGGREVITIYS
STAT1 act = STAT1 signaling activation | NIH 3T3 STAT1-luciferase reporter, IFN-gamma, luminescence; 100% = IFN-gamma alone, no compound | activation (% of control), % at 5.5 µM | 200,000 compounds, 2.6% hits | AID 932;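 active means activation above the screen-wide mean activation plus 3 SD, cut at about 130% in these data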;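 further: raw ratio to IFN-gamma control signal so 100% means no change and 0% no light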
STAT3 inh-2 = confirmation of STAT3 signaling inhibitors; 1,200 compounds, 45% hits; shares compounds with STAT3 inh-1; AID 1265; U3A cells, IL-6 STAT3 luciferase reporter, luminescence; cell line lacks STAT1; inhibition, % at 5.7 µM;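 active means inhibition above the hit cutoff computed for the primary STAT3 screen, cut at about 44% in these data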;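 further: 0% = IL-6 plus DMSO and 100% = IL-6 plus nifuroxazide control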
NFkB inh STAT3ct = inhibits NF-kappaB, counter-screen to STAT3 inhibitors; 1,200 compounds, 36% hits; inhibition, % at 5.7 µM; shares compounds with STAT3 inh-1; HEK293T NF-kB luciferase reporter, TNF-alpha induced; AID 1308;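 active means inhibition above the mean of solvent-only control wells plus 3 SD, cutoff set per campaign, cut at about 13% in these data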;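 further: 0% = TNF-alpha with DMSO and 100% = TNF-alpha with MG high control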
STAT1 inh STAT3c = STAT1 inhibition in STAT3 inhibitor counter-screen; inhibition, % at 5.7 µM; 1,200 compounds, 27% hits; NIH 3T3 STAT1-luciferase reporter, IFN-gamma induced, luminescence; shares compounds with STAT3 inh-1;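 active means inhibition above the mean plus 3 SD of solvent-only control wells, limit set per screening run, cut at about 16% in these data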;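 further: 0% = DMSO with IFN-gamma and 100% = nifuroxazide control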
An asterisk follows results filed as active; i = inactive; u = inconclusive; x = not tested or not shown.

SMILES	STAT1 inh	STAT3 inh-1	STAT3 act	HSV replic up	Cl transport mod	STAT1 act	STAT3 inh-2	NFkB inh STAT3ct	STAT1 inh STAT3c
O=C(COc1cccc2ccccc12)NNC(=O)c1cnccn1	0	-1	102	i	-0.2	100	x	x	x
O=C(CCn1nnc(-c2cccs2)n1)NCc1ccccc1Cl	3	8	98	i	-0.92	97	x	x	x
Cc1cc(C(=O)Nc2nc3c(s2)CCCC3)cs1	-37	52*	60	i	0.5	136*	21	-41	-137
CC(NC(=O)Cn1cc(C(F)(F)F)ccc1=O)c1ccc(F)cc1 (stereo unspecified)	-3	3	99	i	0.052	101	x	x	x
Brc1ccc(-c2cn3nc4c(nc3n2)CCCC4)cc1	30	77*	38	u	x	73	25	-38	-119
NC(=O)c1cc(NC(=O)c2cc(Br)c(Br)s2)cc(C(N)=O)c1	1	21	87	i	-0.0076	98	x	x	x
CCOc1ccc(C(=O)Nc2cc(C)on2)cc1	-4	46*	66	i	x	104	2	-23	-52
O=C(CCC1CCCN(C(=O)C2=CCCCC2)C1)N1CCN(c2ccccn2)CC1 (stereo unspecified)	9	10	96	i	-0.89	90	x	x	x
CCCOc1ccc(CSc2nc3ccccc3[nH]2)cc1	9	59*	50	x	-0.43	92	48*	-1	-16
Cc1ccc(Cl)cc1N1CCN(C(=O)CSc2nnc3n2C(C)(C)Cc2ccccc2-3)CC1	21	81*	36	i	-3	80	72*	15*	17*
O=C(Nc1nnc(-c2ccco2)s1)c1ccccc1	-28	47*	64	i	0.79	125	13	-29	-100
COc1cccc(N2CCN(c3c4c(nc5ncnn35)CCC4)CC2)c1	8	56*	56	x	-0.84	93	43*	12	17*
COC(=O)c1sccc1NC(=S)N1C(C)CCCC1C (stereo unspecified)	-4	2	99	i	-1.4	103	x	x	x
COC(=O)Cc1[nH]n(-c2nc3ccccc3s2)c(=O)c1C(C)=Nc1ccc(C)cc1	21	100*	16	i	2.5	80	68*	64*	-10
Cc1noc(C)c1CSCC(=O)N1CCN(c2ccc(F)cc2)CC1	27	46*	67	i	x	75	31	3	4
CCn1c(-c2ccc(N(C)C)cc2)nc2ccccc21	-8	44*	64	i	-1.9	108	16	-35	-36
Cc1cccc(N2CCN(C(=O)CSCc3c(C)noc3C)CC2)c1C	22	70*	46	x	-0.52	80	59*	11	14
CCOc1ccc(-c2nnc(-c3ccccc3)o2)cc1	19	66*	48	i	-1.6	86	38	4	-61
Cc1ccc2nc(-c3cc(-c4ccccc4)no3)cn2c1	x	x	x	i	-0.45	x	x	x	x
O=C(Nc1ccc(NC(=O)C2CCCCC2)cn1)c1ccco1	-44	62*	48	i	1.2	140*	30	-23	-62
NC(=O)c1ccc(-c2ncc(-c3ccccc3)o2)cc1	32	54*	55	i	0.45	71	2	20*	-44
Cc1cc(C)n(Cc2ccc(NC(=O)c3ccc(COc4ccccc4Br)cc3)cc2)n1	5	52*	59	x	x	89	52*	9	-1
CN(C)c1ccc(-c2nc3ccccc3n2C)cc1	29	77*	35	i	x	74	25	6	-66
O=C(O)CCC(=O)Nc1ccc(S(=O)(=O)N2CCCC2)cc1	6	19	89	i	0.54	95	x	x	x
CCOc1ccc(-c2nc(-c3ccccc3C)no2)cc1	-24	46*	65	i	x	122	14	-20	-119
SMILES	STAT1 inh	STAT3 inh-1	STAT3 act	HSV replic up	Cl transport mod	STAT1 act	STAT3 inh-2	NFkB inh STAT3ct	STAT1 inh STAT3c
CCn1c(-c2cc(-c3ccc(OC(C)C)cc3)nc3ccccc23)n[nH]c1=S	-14	-12	116	i	2	113	x	x	x
Cc1ccc(Nc2nnc(SC3CCOC3=O)s2)cc1 (stereo unspecified)	-1	-1	97	i	-3.2	101	x	x	x
Cc1cc(OCC(=O)NC(C)c2ccccc2)ccc1[N+](=O)[O-] (stereo unspecified)	-4	11	97	i	-0.21	101	x	x	x
O=C(Nc1ccc2oc(-c3ccncc3)nc2c1)c1ccc2c(c1)OCCO2	x	x	x	i	-0.26	x	x	x	x
COc1cccc(-c2cc(C(=O)Nc3cc(C)n(Cc4ccc(Cl)cc4)n3)no2)c1	-5	55*	58	i	-0.33	103	70*	20*	-3
CC(C)c1cc(C(N)=O)c(NC(=O)c2cccc(COc3ccc(Cl)cc3)c2)s1	34*	63*	48	x	0.6	68	32	8	11
COc1ccc(CNC(=O)CSc2nc3[nH]ncc3c(=O)n2-c2ccccc2Br)cc1	2	-7	107	i	-0.17	97	x	x	x
c1csc(-c2csc3ncnc(NCCCN4CCOCC4)c23)c1	15	46*	65	i	-0.12	86	31	8	15
COc1ccc(NC(=O)c2cc3ccccn3n2)cc1	-23	46*	67	i	x	120	20	-29	-96
CC(C)c1cc(C(=O)NCc2ccco2)no1	-11	2	102	i	0.033	110	x	x	x
CN1CCN(C(=O)CSc2nc3ccc(NC(=O)c4ccccc4F)cc3s2)CC1	x	x	x	i	0.05	x	x	x	x
COc1ccc(-[n+]2c(C)cc(/C=C3\Sc4ccccc4N3C)cc2C)cc1	28	85*	28	x	i	74	85*	56*	2
CCc1nc(C)cn1S(=O)(=O)c1cc(C)c(OC)c(C)c1C	21	54*	57	i	-2	81	45*	10	17*
CC(=O)N1CCc2cc(C(=O)CN3CCN(c4cccc(Cl)c4)CC3)ccc21	5	45*	68	i	-2	96	17	-8	-14
Cc1ccc(S(=O)(=O)NNc2ccccc2)c(C)c1	-1	-1	100	i	0.72	101	x	x	x
COC(=O)c1cc(C(=O)OCC(=O)NCc2ccc3c(c2)OCO3)cc([N+](=O)[O-])c1	11	6	94	i	-0.39	91	x	x	x
Cc1csc2ncnc(NCCc3ccccn3)c12	35*	72*	40	i	-0.53	67	75*	25*	24*
CN1CCc2c(sc3c2C(=O)NC(c2ccco2)N3)C1 (stereo unspecified)	-3	1	103	i	x	102	x	x	x

Source: PubChem BioAssay (several laboratories)
